RGS4 block: inhibitors of human RGS4 | HEK293 M3R/RGS4 inducible, Fluo-4 calcium flux; hits give high values; triggered by carbachol at its EC20 | B-score at 10 µM | 310,000 compounds, 0.45% hits | AID 463165;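 active means B-score, a plate-corrected calcium signal, over three deviations above library mean, with baseline fluorescence within five deviations of library mean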;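 further: RGS4 expression induced by doxycycline in cells with stable M3 receptor; B-score is computed from the integrated fluorescence ratio over baseline after carbachol; higher B-score means a larger calcium signal and so more RGS4 inhibition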
Target sequence (P49798 whole entry, looked up): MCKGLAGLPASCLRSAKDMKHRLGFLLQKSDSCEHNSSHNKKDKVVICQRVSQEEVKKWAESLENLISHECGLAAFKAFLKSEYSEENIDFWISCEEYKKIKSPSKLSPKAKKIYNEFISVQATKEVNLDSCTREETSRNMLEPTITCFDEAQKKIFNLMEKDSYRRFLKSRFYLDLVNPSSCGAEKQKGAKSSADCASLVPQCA
MrgX1 agonist: human MrgX1 receptor agonism, primary screen | 310,000 compounds, 0.44% hits | MrgX1-HEK293 cells, Fluo-4 calcium fluorescence, agonist mode; hits give high values | AID 588627 | B-score at 10 µM;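 active means calcium response B-score plate-corrected fluorescence ratio at least 3 library SD, with starting fluorescence B-score inside 5 SD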
Target sequence (Q96LB2 whole entry, looked up): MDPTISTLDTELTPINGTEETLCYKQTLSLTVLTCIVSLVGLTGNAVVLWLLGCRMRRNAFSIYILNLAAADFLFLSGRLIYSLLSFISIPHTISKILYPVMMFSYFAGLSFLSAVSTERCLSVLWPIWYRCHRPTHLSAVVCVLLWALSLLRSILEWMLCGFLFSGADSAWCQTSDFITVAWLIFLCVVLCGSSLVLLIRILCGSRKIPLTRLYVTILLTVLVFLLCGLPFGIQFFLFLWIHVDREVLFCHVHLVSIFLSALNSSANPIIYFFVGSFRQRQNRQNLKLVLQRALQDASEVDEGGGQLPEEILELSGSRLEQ
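Material: MrgX1-expressing HEK293 cells / Dosing: compound as first of three additions / Incubation: overnight seeding, then 1 h dark dye loading / Signal: Fluo-4 NW calcium fluorescence / Evaluation: B-scored fluorescence response ratio / Benchmarks: positive and negative control wells on each plate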
MrgX1 antagonist: antagonists of human MrgX1 receptor; 310,000 compounds, 1.3% hits; AID 588676; MRGX1-HEK293 calcium flux, Fluo-4, BAM8-22 antagonism; hits give low values; B-score at 10 µM; Q96LB2;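 active means calcium-response B-score plate-corrected more than 3 library SD below zero, starting fluorescence within 5 deviations, no agonist response on first addition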;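 further: peak minus trough fluorescence over baseline after final BAM8-22 challenge near maximal dose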
MrgX1 PAM: allosterically activates human MrgX1 receptor signaling | Q96LB2 | MrgX1-HEK293, Fluo-4 calcium flux, FDSS; hits give high values | B-score at 10 µM | 310,000 compounds, 0.63% hits | AID 588675;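 active means plate-corrected calcium response at least 3 library SD above typical, normal starting fluorescence, not activating the receptor alone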;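 further: compound read alongside a low EC10 to EC30 dose of BAM8-22 agonist; peak minus trough fluorescence over baseline measured at the second addition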
RGS4 act: potentiators or activators of RGS4 | HEK293 M3R/inducible RGS4, carbachol calcium flux Fluo4; hits give low values | B-score at 10 µM | 310,000 compounds, 0.92% hits | AID 463111;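 active means B-score of the integrated calcium signal more than 4 SD below the library mean, with starting fluorescence not abnormally high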;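 further: negative B-score means reduced calcium response which marks RGS4 activation or potentiation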
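Assay system: Inducible-RGS4 HEK293 cells carrying M3 receptor | Schedule: Compound preincubation 20 min at room temperature before agonist | Signal: Kinetic calcium fluorescence imaging with Fluo4-AM dye, 2 µM | Read-out basis: B score from integrated fluorescence ratio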
MrgX1 PAM conf: human MrgX1 positive allosteric modulation, re-confirmation; shares compounds with MrgX1 PAM; MrgX1-HEK293, Fluo-4 calcium fluorescence, FDSS; activation (ratio percentage), % at 10 µM; 1,200 compounds, 13% hits; AID 602413;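 active means ratio at least 3 SD above the weak peptide control, stable starting fluorescence, no direct agonism earlier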;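 further: compound followed by low BAM8-22 agonist challenge near EC20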
MrgX1 antag conf: reconfirmed antagonist of human MrgX1 receptor signaling. MrgX1-HEK293, BAM8-22 calcium flux, Fluo-4; hits give low values. remaining BAM8-22 calcium response % of control (hits give low values), % at 10 µM. shares compounds with MrgX1 antagonist. 2,300 compounds, 19% hits;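 active means remaining agonist calcium response no higher than 100% minus 3 SD of agonist-only control wells, with starting fluorescence near control levels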;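 further: agonist BAM8-22 given at a near maximal EC90 to ECmax level; peak minus minimum fluorescence divided by baseline after agonist addition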
HEK293 Ca flux: counter-screen for MrgX1 antagonists: effect in parental HEK293 cells; 4,000 compounds, 2% hits; Fluo-4 calcium fluorescence, FDSS; shares compounds with MrgX1 antagonist; fluorescence ratio F(max-min)/F0 at 10 µM; AID 624111;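 active means duplicate-averaged calcium fluorescence ratio at least three times the standard deviation of buffer wells, a nonspecific response in parental cells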
HEK293 Ca counter: MrgX1 allosteric activator counter-screen hit in parental HEK293 cells; shares compounds with MrgX1 antagonist; parental HEK293 calcium flux, Fluo-4 fluorescence ratio; hits give high values; fluorescence ratio F(max-min)/F0 at 10 µM; 4,000 compounds, 0.4% hits; AID 624114;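 active means calcium fluorescence ratio, averaged over duplicates, at least 3 SD of the buffer-well ratio, meaning a nonspecific response in receptor-free cells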;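 further: untransfected parental HEK293 lacking MrgX1 used as counterscreen for MrgX1 allosteric activators; fluorescence change taken during the second addition on a kinetic imager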
HEK293 Ca cntr2: counter-screen for MrgX1 activators: effect in parental HEK293 cells; 4,000 compounds, 8.7% hits; shares compounds with MrgX1 antagonist; fluorescence ratio F(max-min)/F0 at 10 µM; Fluo-4 calcium fluorescence (FDSS); hits give high values; AID 624115;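 active means calcium fluorescence ratio at least three times the spread of buffer wells, meaning a non-specific response in parental cells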
* marks the source's active call; other numbers are inactive results; i = inactive; nt = not tested or not shown. Sampled rows, rich in hits. Any-hit rate of the full collection: about 3.5%.

SMILES	RGS4 block	MrgX1 agonist	MrgX1 antagonist	MrgX1 PAM	RGS4 act	MrgX1 antag conf	HEK293 Ca flux	HEK293 Ca counter	HEK293 Ca cntr2	others
COc1ccccc1CC(=O)Nc1nc(-c2ccc(F)c(F)c2)cs1	i	i	i	i	i	nt	nt	nt	nt
CCOC(=O)N1CCC(=NNC(=O)NC2CCCCC2)CC1	i	i	-21*	i	i	i	i	i	i
CCOc1ccc(C(=O)NCC(=O)OCC(=O)N2CCC(C)CC2)cc1	i	i	i	8*	i	nt	i	i	i	MrgX1 PAM conf=i
COc1ccc(S(=O)(=O)Nc2cccc(F)c2)cc1C	i	i	i	i	i	nt	nt	nt	nt
CC(=O)N1CCOc2ccc(S(=O)(=O)N3CCC(C(=O)Nc4cc(C)ccc4C)CC3)cc21	i	i	i	i	i	nt	nt	nt	nt
O=C1CC(C(=O)O)C2(CCCC2)O1 (stereo not drawn)	i	i	-5.2*	i	i	i	i	i	i
CCCSc1nnc(NC(=O)Nc2ccc(F)cc2)s1	i	i	-5.6*	i	i	71%*	i	i	i
CC(=O)Nc1ccccc1Nc1nc(NCCO)nc(N2CCCC2)n1	i	i	-8.3*	i	i	i	i	i	i
C[n+]1cccc(C2C(C#N)=C(N)Oc3c2ccc2ccccc32)c1 (stereo not drawn)	i	i	i	i	i	nt	nt	nt	nt
CCN1C=C(Cc2ccccc2C)C2=C(C1)C(c1ccccc1C)C(C#N)=C(N)O2 (stereo not drawn)	i	i	i	18*	i	nt	i	i	i	MrgX1 PAM conf=i
COc1cccc(CNC(=O)CCC2CCCN(C3CCOCC3)C2)c1 (stereo not drawn)	i	i	i	i	i	nt	nt	nt	nt
Cc1ccc(C(=O)NC(=S)NNC(=O)c2ccccc2O)cc1	i	i	i	i	i	nt	nt	nt	nt
CCOc1cc(/C=N/NC(=O)C(=O)N2CCCC2)ccc1O	i	i	i	i	i	nt	nt	nt	nt
CN(C)CCOc1ccc2ccccc2c1	i	i	i	i	i	nt	nt	nt	nt
CC(=O)Nc1cc(-c2ccc(F)cc2)[nH]n1	i	i	i	i	i	nt	nt	nt	nt
COc1ccccc1/C=c1\sc2nc(-c3ccco3)nn2c1=O	i	i	i	i	i	nt	nt	nt	nt
CC(=O)N(C)c1ccc(OCC(O)Cn2c(C)nc3ccccc32)cc1 (stereo not drawn)	i	i	i	i	i	nt	nt	nt	nt
CCOC(=O)CNC(=O)CSc1ccc(-c2nc3ccccc3[nH]2)cn1	i	i	-4.8*	i	i	i	i	i	i
NC(=O)c1nsc(C(=O)N(c2cccc(F)c2)C(C(=O)NC2CCCC2)c2ccc(O)cc2)c1N (stereo not drawn)	i	i	i	i	i	nt	nt	nt	nt
CCc1nc2ccc(C(=O)N(C)CC(=O)Nc3ccc(Cl)c(C(F)(F)F)c3)cc2nc1CC	i	i	i	14*	i	nt	i	i	i	MrgX1 PAM conf=i
Nc1nc(C23CC4CCC(CC(C4)C2)C3)cs1	i	i	i	7.1*	i	nt	i	i	i	MrgX1 PAM conf=i
CN1CCc2c(sc3nc(SCC(N)=O)n(-c4ccccc4)c(=O)c23)C1	i	i	i	i	i	nt	nt	nt	nt
O=C(Nc1cc(C(F)(F)F)ccc1N1CCOCC1)c1ccco1	i	i	-4.5*	i	i	i	i	i	i
COc1cccc(C(=O)Nc2nnc(-c3ccccc3)s2)c1OC	i	i	i	10*	i	nt	i	i	i	MrgX1 PAM conf=i
COc1ccc(-c2csc(NC(=O)Cc3ccccc3F)n2)cc1OC	i	i	-6.1*	i	i	78%*	i	i	i
SMILES	RGS4 block	MrgX1 agonist	MrgX1 antagonist	MrgX1 PAM	RGS4 act	MrgX1 antag conf	HEK293 Ca flux	HEK293 Ca counter	HEK293 Ca cntr2	others
Cc1ccc(NC(=O)Cc2nnc(SCC(=O)NC3CCCC3)n2C)cc1C	i	i	i	i	i	nt	nt	nt	nt
Oc1ccccc1NCC(O)Cn1ccc2ccccc21 (stereo not drawn)	i	i	-5.3*	i	i	i	i	i	i
COCc1ccc(CN2CCC(C(=O)Nc3cccc(-c4cscn4)c3)CC2)o1	i	i	i	i	i	nt	nt	nt	nt
COc1ccccc1C(O)(c1ccccc1)C(CN1CCOCC1)c1ccccc1 (stereo not drawn)	i	i	i	9.1*	i	nt	i	i	i	MrgX1 PAM conf=i
COC(=O)c1ccc(C(=O)OC)c(NC(=O)COC(=O)c2ccccc2OC)c1	i	i	-6.7*	i	i	84%*	i	i	i
Cn1c(CN2CCCC2)nc2cc(NC(=O)c3ccc(Cl)cc3)ccc21	i	i	i	9*	i	nt	i	i	i	MrgX1 PAM conf=i
COc1ccccc1NC(=O)N1CCC(NC(=O)C2CCCCC2)CC1	i	i	-8.2*	i	i	i	i	i	i
S=C(NCc1ccccc1)NNc1nc2ccccc2[nH]1	i	i	i	i	i	nt	nt	nt	nt
COc1ccc(NC(=O)CSc2nnc(Cn3nnc4ccccc43)n2C)cc1	nt	i	i	i	nt	nt	nt	nt	nt
CCC(CC)c1nnc(NC(=O)c2ccc(N3CCCC3=O)cc2)s1	i	i	-4.9*	i	i	i	i	i	i
CC(C)(C)c1ccc(C(=O)N2CCC(C(=O)NCc3ccncc3)CC2)cc1	i	i	-5.2*	i	i	i	i	i	i
CCOC(=O)C1CCCN(CC(=O)Nc2nccs2)C1 (stereo not drawn)	i	i	i	i	i	nt	nt	nt	nt
CC(=O)c1cnn(-c2c(Cl)cc(Cl)cc2Cl)c1C	i	i	i	i	i	nt	nt	nt	nt

Screening data: PubChem, Johns Hopkins Ion Channel Center
